TRPC4 potent: positive allosteric modulators of TRPC4, primary screen, cell-based, mouse TRPC4beta, HEK293 mu-opioid, Fluo-4 calcium. DAMGO EC20, Fluo-4 Ca2+ flux; stronger effect = higher value. hit rate 0.42% among 310,000. Short transient receptor potential channel 4 (Mus musculus), Q9QUQ5. B-score at 10 µM;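 active = B-score of calcium response area above 5 SD of library B-scores, with initial fluorescence ratio within 5 SD of library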
Target sequence (Q9QUQ5 whole entry, looked up): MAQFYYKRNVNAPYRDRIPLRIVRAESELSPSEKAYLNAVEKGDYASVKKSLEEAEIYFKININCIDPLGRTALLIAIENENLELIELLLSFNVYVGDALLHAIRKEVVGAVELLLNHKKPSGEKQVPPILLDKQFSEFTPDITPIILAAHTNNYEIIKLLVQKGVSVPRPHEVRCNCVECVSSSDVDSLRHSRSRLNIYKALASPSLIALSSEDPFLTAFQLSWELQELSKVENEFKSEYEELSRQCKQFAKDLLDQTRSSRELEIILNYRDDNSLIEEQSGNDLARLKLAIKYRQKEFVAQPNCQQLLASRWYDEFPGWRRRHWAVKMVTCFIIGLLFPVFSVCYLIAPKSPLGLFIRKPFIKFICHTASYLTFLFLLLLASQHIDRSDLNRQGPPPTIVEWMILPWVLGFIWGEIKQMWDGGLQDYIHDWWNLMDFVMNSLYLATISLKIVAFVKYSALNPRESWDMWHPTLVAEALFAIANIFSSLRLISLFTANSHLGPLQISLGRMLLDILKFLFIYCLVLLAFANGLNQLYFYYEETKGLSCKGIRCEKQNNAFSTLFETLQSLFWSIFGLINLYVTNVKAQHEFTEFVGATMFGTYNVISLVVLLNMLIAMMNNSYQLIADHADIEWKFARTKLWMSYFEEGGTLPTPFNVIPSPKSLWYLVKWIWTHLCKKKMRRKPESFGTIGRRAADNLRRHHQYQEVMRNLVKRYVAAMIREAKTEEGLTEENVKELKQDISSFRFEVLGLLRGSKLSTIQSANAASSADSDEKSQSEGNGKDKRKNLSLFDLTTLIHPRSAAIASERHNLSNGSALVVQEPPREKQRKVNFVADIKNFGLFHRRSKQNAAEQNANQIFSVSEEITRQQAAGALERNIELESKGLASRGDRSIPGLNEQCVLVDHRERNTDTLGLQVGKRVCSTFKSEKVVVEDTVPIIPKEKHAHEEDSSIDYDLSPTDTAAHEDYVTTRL
TRPC4 agonist: activators of mouse TRPC4 channel, primary screen, Fluo4 calcium, HEK293 TRPC4beta/mu-opioid cells. Fluo4 calcium fluorescence; stronger effect = higher value. B-score at 10 µM. hit rate 0.49% among 310,000. AID 2237, 2010;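 active = B-score above 5 SD of library B-scores, and initial fluorescence ratio not above library mean plus 5 SD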;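 also: positive B-score marks a calcium rise read as TRPC4 activation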
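system = HEK293 cells stably co-expressing mouse TRPC4beta and mu-opioid receptor | schedule = Fluo4 dye loading 45 min at room temperature, 110 s recording | measure = B-scored integrated calcium fluorescence ratio | signal = Fluo4 calcium-sensitive dye fluorescence, kinetic, 1 Hz baseline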
TRPC6 act: mouse TRPC6 channel activators, primary screen, cell-based, HEK293, membrane potential dye; HEK293-TRPC6 membrane potential dye fluorescence; stronger effect = higher value; B-score at 10 µM; hit rate 0.13% among 310,000; AID 2550, 2010;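 active = B-score of the integrated fluorescence ratio above library mean plus 3 SD, and starting fluorescence ratio within library mean plus 5 SD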;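 also: higher score means more depolarization so channel activation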
TRPC4 inh: inhibitors of mouse TRPC4 channel, primary screen, Fluo4 calcium, HEK293 TRPC4beta/mu-opioid cells; Short transient receptor potential channel 4 (Mus musculus), Q9QUQ5; hit rate 0.39% among 300,000; AID 2247, 2010; B-score at 10 µM; DAMGO-evoked Fluo4 calcium flux; stronger effect = lower value;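 active = B-score over 3 SD under the library average, no early fluorescence shift, positive overall ratio signal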
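Test system – stable TRPC4beta/mu-opioid receptor HEK293 cells · Probe or stimulus – DAMGO, a submaximal dose followed by a maximal one · Dosing – one concentration per compound · Signal – Fluo4 calcium fluorescence by kinetic imaging, 5 s 1 Hz baseline · Evaluation – per-well B score of integrated baseline-normalized Fluo4 ratio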
TRPC6 inh: mouse TRPC6 channel inhibitors, primary screen, cell-based, HEK293, membrane potential dye | ACh-evoked depolarization; stronger effect = lower value | B-score at 10 µM | hit rate 1.1% among 310,000 | AID 2553, 2010;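 active = B-score under library mean minus 3 SD, initial fluorescence not abnormally high, positive integrated signal ratio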;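 also: B-score derived from integrated fluorescence ratio over the kinetic read; more negative B-score means stronger inhibition of depolarization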
Of the large screens only hits and unclear results are named; the others gave an inactive call. The list is not random: actives were taken first. Their share in the collection is about 2.3%.

CN(C)C(CNC(=S)Nc1ccc(Cl)cc1)c1cccnc1 (stereo unspecified)	TRPC4 agonist 86
NC(=O)c1nsc(C(=O)N(Cc2ccc(F)cc2)C(C(=O)NC2CCCC2)c2ccco2)c1N (stereo unspecified)	TRPC4 inh -7
Cc1[nH]n2c(=O)c3c(nc2c1-c1ccccc1)CCC3	TRPC4 inh -6
CN(Cc1ccccc1NCC(=O)Nc1ccccc1C#N)C1CCCCC1	TRPC4 inh -6
CCCc1nc(SC2CCCC2)c2c(=O)n(C)c(=O)n(C)c2n1	TRPC4 inh -5
COC(=O)[C@]1(Cc2ccccc2)N[C@H](c2ccc(-c3ccc4c(c3)OCO4)cc2)[C@@H]2C(=O)N(C)C(=O)[C@@H]21	none
COc1ccc(C(CNCC(O)COc2c(C)ccc(C)c2C)N(C)C)cc1 (stereo unspecified)	TRPC4 agonist 68
COc1ccc(-n2c(C)cc(C(=O)Cn3nnc4ccccc4c3=O)c2C)cc1	none
O=C(Cc1nc2ccccc2[nH]1)c1ccc([N+](=O)[O-])cc1	TRPC4 inh -6
O=C(COC(=O)c1ccccn1)c1ccc([N+](=O)[O-])cc1	none
Cc1cc(Cl)c(OCCCCNC(C)(C)C)c(Br)c1	TRPC6 act 12.4
O=C(NCCCc1ccc(F)cc1)C1CCC(=O)N(CC2CCCCC2)C1 (stereo unspecified)	none
CCN(CC)C(=O)C1CCCN(Cc2cccc(Oc3ccccc3)c2)C1 (stereo unspecified)	TRPC4 inh -7
COc1ccc(C2=CC(=O)C=CC2=O)cc1	TRPC4 agonist 91
CCCN(CC(=O)Nc1ccccc1Br)CC(=O)Nc1ccc(F)c(F)c1F	TRPC4 potent 12
NC(=O)c1nsc(C(=O)N(Cc2ccccc2Cl)C(C(=O)NCC2CCCO2)c2ccc(O)cc2)c1N (stereo unspecified)	TRPC4 inh -8
C/C(=N/NC(=O)CNC(=O)COc1cccc(C)c1)c1ccc(Cl)cc1	none
O=C(NC1CCCN(Cc2ccc(Cl)cc2)C1)c1ccnc(Cl)c1 (stereo unspecified)	none
CC(=O)N1CCOc2ccc(S(=O)(=O)NCCc3cccc(C)c3)cc21	none
O=C(CCCSc1nc2ccccc2[nH]1)NC(c1ccccc1)c1ccccc1	none
CCN(CC)S(=O)(=O)c1ccc(N(C)C)c(NC(=O)CSCc2c(C)noc2C)c1	none
COc1cc(NC(=O)Cn2c([N+](=O)[O-])cnc2C)c(OC)cc1Cl	none
Cc1nn(CC(=O)NCCN2CCOCC2)c(=O)c2cc3sccc3n12	none
O=S(=O)(c1ccccc1)c1nnn2c1nc(NC1CCN(Cc3ccccc3)CC1)c1ccccc12	none
Cc1ccccc1N1CCN(C2CCCN(C(=O)c3ccnn3C)C2)CC1 (stereo unspecified)	none
CN(Cc1ccccc1)C(=O)c1cn(C)c2ccc(S(=O)(=O)N3CCCC3)cc2c1=O	TRPC4 potent 12
O=C(Nc1ccc(N2CCCC2)cc1)c1ccc(Cl)cc1Cl	none
O=C(Nc1ccnn1C1CCN(Cc2ccc(O)c(Cl)c2)CC1)C1CCCC1	none
Cc1ccccc1N(C(=O)c1snc(C(N)=O)c1N)C(C(=O)NCC1CCCO1)c1ccc(F)cc1 (stereo unspecified)	TRPC4 inh -6
CCOC(=O)c1sc2nc(C)nc(NCCc3ccccn3)c2c1C	none
CCOC(=O)N1CCC(NC(=O)c2ccc(CS(=O)c3cccc(Cl)c3)o2)CC1 (stereo unspecified)	none
COc1ccc(-c2cc(=O)oc3c(C)c(OC(C)C(=O)Nc4ccc(CN5CCOCC5)cc4)ccc23)cc1 (stereo unspecified)	none
CC(NCc1cc(Br)ccc1OCC(=O)NCc1ccccc1)c1ccccc1 (stereo unspecified)	TRPC4 agonist 61, TRPC4 inh -8
Cc1ccc([C@@H]2[C@@H]3C(=O)N(c4ccccc4)C(=O)[C@@H]3[C@]3(C)C(=O)N(Cc4ccc(-c5ccccc5)cc4)CC(=O)N23)o1	none
O=C(O)C1=C[C@@H](C2CCCCC2)C[C@@H](OCc2ccc(CO)cc2)O1	none
CCN(CC)CCCNC(=O)c1ccc2c(SCC(=O)O)c3c(nc2c1)CCC3	none
CCOC(=O)c1sc(NC(=O)c2cc(-c3ccc(C)cc3)nc3ccccc23)c(C#N)c1C	none
O=C(NCC1CCCN1S(=O)(=O)c1cccs1)c1cccc(F)c1 (stereo unspecified)	none
CC(=O)O[C@]1(C(C)=O)CC[C@H]2[C@@H]3C[C@H](C)C4=CC(=O)CC[C@]4(C)[C@H]3CC[C@@]21C	none
Clc1ccccc1C1CC(c2ccccc2)=Nc2ccccc2N1 (stereo unspecified)	TRPC4 potent 10
CSCCNC(=O)c1ccc(OC2CCN(CCc3ccccc3)CC2)cc1	TRPC4 inh -6
O=c1c(Cl)c(N2CCN(c3ccc(F)cc3)CC2)cnn1C12CC3CC(CC(C3)C1)C2	TRPC4 potent 10
c1ccc2c(-c3cn4ccccc4n3)c[nH]c2c1	TRPC4 inh -9, TRPC6 inh -5.5
CN1CCN(C/C(=C2/N=C(c3ccccc3)OC2=O)N(C)C)CC1	TRPC4 potent 13
O=C(Nc1nnc(CCc2ccccc2)s1)c1ccccc1F	none
O=C(CC1C(=O)NCCN1Cc1cccc(Oc2ccccc2)c1)NCCc1cscn1 (stereo unspecified)	none
O=S(=O)(c1ccccc1)c1nnn2c1nc(NC1CCN(Cc3ccccc3)CC1)c1cc(Cl)ccc12	TRPC4 agonist 148, TRPC4 inh -6
C[N+]1(C)CCC(=C2c3ccccc3CC(=O)c3sccc32)CC1	TRPC6 inh -6.4
COCCNC(=O)C(c1ccc(F)cc1)N(C(=O)CCC(=O)Nc1ccccn1)C1CCCCC1 (stereo unspecified)	none
CCCCCCN1C=C/C(=C\C=C(C#N)C#N)c2ccccc21	none
COc1cc([N+](=O)[O-])ccc1NC(=O)CSc1nncn1-c1cccnc1	none
CN(C)/C=C1\Cc2ccccc2C1=O	none
CC(OC(=O)Cc1n[nH]c(=O)c2ccccc12)C(=O)Nc1ccc(F)cc1 (stereo unspecified)	none
Cc1ccc(-c2cc(-c3n[nH]c(=S)n3C)c3ccccc3n2)cc1	TRPC4 potent 12
COc1cccc(CN(C(=O)c2ccccc2Cl)C2CCS(=O)(=O)C2)c1 (stereo unspecified)	none
COc1cccc(CN2CCNC(=O)C2CC(=O)NCCc2ccccn2)c1 (stereo unspecified)	TRPC4 agonist 54
Cc1ccc(C2N(c3ccc(Cl)c(Cl)c3)C(=O)C3CCCN32)o1 (stereo unspecified)	TRPC4 potent 15, TRPC4 agonist 122
Cc1[nH]c2ccccc2c1N=Nc1ccccc1F	TRPC4 inh -6
O=C([O-])c1cc(-c2ccccc2)cc(-c2ccccc2)[n+]1Cc1ccccc1	TRPC6 inh -5.41
Cc1ccccc1N1CC(C(=O)Nc2ccncc2)CC1=O (stereo unspecified)	none
Cc1ccc(Nc2nc(N)c([N+](=O)[O-])c(N3CCOCC3)n2)cc1	none
